According to ChEMBL document CHEMBL1142719 (J Med Chem, 2005):

Columns and labels:
[1] = target: T1, Adenosine receptor A2a (Homo sapiens, UniProt P29274); experiment: Displacement of [3H]-CGS- 21680 from human Adenosine A2A receptor expressed in CHO cells at 10 uM; type: cell-based
Summary of the method: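 Human A2A receptor stably expressed in adherent CHO cells. Competition binding used [3H]CGS 21680 as the radioligand.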

[2] = target: T2, Adenosine receptor A2b (Homo sapiens) (UniProt P29275); experiment: Relative activation of human Adenosine A2B receptor at 10 uM treatment compared to 10 uM Cl-IB-MECA; type: functional
T2 sequence (whole entry): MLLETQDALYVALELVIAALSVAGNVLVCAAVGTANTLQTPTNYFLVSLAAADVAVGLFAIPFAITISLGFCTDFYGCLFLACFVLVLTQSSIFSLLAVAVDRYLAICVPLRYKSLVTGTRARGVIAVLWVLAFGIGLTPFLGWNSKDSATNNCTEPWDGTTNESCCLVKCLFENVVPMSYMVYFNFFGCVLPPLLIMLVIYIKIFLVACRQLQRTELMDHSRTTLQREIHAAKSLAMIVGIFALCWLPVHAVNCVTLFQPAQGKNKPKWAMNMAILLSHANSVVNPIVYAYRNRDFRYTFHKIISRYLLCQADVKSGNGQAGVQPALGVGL

[3] = target: T1, Adenosine receptor A2a; experiment: Inhibition of [3H]-CGS- 21680 binding to human Adenosine A2A receptor expressed in CHO cells; type: cell-based
[4] = target: T3, Adenosine receptor A3 (Homo sapiens, UniProt P0DMS8); experiment: Inhibition of [125I]-AB-MECA binding to human Adenosine A3 receptor expressed in CHO cells; type: cell-based
T3 sequence (P0DMS8 whole entry): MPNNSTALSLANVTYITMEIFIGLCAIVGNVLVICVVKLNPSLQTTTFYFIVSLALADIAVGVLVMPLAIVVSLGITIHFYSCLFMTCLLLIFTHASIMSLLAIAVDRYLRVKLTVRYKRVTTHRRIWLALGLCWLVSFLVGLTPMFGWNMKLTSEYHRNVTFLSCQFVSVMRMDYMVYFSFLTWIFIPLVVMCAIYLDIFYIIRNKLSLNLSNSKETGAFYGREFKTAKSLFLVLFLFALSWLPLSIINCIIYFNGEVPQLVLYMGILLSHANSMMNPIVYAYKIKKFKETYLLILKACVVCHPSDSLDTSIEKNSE

[5] = target: T4, Adenosine receptor A3 (Homo sapiens) (UniProt P0DMS8); experiment: Relative activation of human Adenosine A3 receptor expressed in CHO cells at 10 uM treatment compared to 10 uM Cl-IB-MECA; type: functional, cell-based
T4 sequence (whole entry): T3 sequence (P0DMS8 whole entry)

[6] = target: T5, Adenosine receptor A1 (Homo sapiens, UniProt P30542); experiment: Inhibition of [3H]R-PIA binding to human Adenosine A1 receptor expressed in CHO cells; type: cell-based
T5 sequence (P30542 whole entry): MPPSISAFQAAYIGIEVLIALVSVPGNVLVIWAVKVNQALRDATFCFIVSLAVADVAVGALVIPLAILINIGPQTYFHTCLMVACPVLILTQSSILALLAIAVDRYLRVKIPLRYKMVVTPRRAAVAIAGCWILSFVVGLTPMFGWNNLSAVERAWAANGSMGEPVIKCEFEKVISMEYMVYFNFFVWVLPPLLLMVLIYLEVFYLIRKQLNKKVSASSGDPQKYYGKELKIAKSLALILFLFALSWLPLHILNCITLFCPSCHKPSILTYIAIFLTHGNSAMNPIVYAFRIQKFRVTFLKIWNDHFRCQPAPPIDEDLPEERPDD

[7] = target: T6, Adenosine receptor A3 (Rattus norvegicus, UniProt P28647); experiment: Inhibition of [125I]AB-MECA binding to rat Adenosine A3 receptor expressed in CHO cells; type: cell-based
T6 sequence (P28647 whole entry): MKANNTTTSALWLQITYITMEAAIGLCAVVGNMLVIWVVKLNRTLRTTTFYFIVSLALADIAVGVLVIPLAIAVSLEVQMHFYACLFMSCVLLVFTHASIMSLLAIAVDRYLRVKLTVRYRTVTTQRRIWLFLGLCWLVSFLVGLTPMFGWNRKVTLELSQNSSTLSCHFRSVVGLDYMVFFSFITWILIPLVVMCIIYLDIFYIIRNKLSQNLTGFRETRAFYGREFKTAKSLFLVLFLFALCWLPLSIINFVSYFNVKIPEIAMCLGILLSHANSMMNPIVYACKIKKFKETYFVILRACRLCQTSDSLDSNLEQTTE

T1 sequence (P29274 whole entry): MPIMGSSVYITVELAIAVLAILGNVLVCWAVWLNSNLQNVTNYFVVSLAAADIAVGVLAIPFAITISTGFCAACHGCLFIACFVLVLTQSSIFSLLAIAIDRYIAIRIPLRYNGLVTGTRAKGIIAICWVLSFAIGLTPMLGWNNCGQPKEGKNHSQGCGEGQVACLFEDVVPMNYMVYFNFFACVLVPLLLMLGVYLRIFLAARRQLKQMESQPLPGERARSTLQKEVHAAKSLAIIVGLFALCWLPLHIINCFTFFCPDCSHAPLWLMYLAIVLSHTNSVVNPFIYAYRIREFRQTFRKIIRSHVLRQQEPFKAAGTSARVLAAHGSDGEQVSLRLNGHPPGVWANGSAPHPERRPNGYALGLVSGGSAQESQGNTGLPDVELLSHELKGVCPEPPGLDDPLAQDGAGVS

SMILES | Displacement [1] [%] | Activation [2] [%] | Ki [3] [µM] | Ki [4] [µM] | Activation [5] [%] | Ki [6] [µM] | Ki [7] [µM] | Inhibition ([6]; cho) [%]
CNC(=O)[C@]12C[C@@H]1[C@@H](n1cnc3c(NCc4cccc(C#CCO)c4)nc(Cl)nc31)[C@H](O)[C@@H]2O | 56 | 28 |  |  |  |  |  | 
CNC(=O)[C@H]1O[C@@H](n2cnc3c(NCc4cccc(I)c4)ncnc32)[C@H](O)[C@@H]1O |  | 0 |  |  |  |  |  | 
CNC(=O)[C@]12C[C@@H]1[C@@H](n1cnc3c(NCc4cccc(Cl)c4)nc(I)nc31)[C@H](O)[C@@H]2O | 43 |  |  |  |  |  |  | 
CNC(=O)[C@]12C[C@@H]1[C@@H](n1cnc3c(NCc4ccc(N)c(I)c4)nc(Cl)nc31)[C@H](O)[C@@H]2O |  |  | 1.1 |  |  |  |  | 
CNC(=O)[C@]12C[C@@H]1[C@@H](n1cnc3c(NCc4ccc(N)cc4)nc(Cl)nc31)[C@H](O)[C@@H]2O | 28 | 22 |  |  |  |  |  | 
CNC(=O)[C@]12C[C@@H]1[C@@H](n1cnc3c(NC4CC4c4ccccc4)nc(Cl)nc31)[C@H](O)[C@@H]2O (stereo not given in full) |  | 48 | 4.8 |  |  |  |  | 
COc1ccc(Cl)cc1CNc1ncnc2c1ncn2[C@@H]1O[C@H](CO)[C@@H](O)[C@H]1O |  | 57 | 0.4 |  |  |  |  | 
CNC(=O)[C@]12C[C@@H]1[C@@H](n1cnc3c(NCc4cc(Cl)ccc4OCc4ccccc4)nc(Cl)nc31)[C@H](O)[C@@H]2O |  | 49 | 0.85 | 0.0052 | 110 | 1.2 | 0.011 | 
OC[C@H]1O[C@@H](n2cnc3c(NCc4cccc(I)c4)nc(Cl)nc32)[C@H](O)[C@@H]1O |  | 16 |  |  | 0 | 0.017 |  | 
CNC(=O)[C@]12C[C@@H]1[C@@H](n1cnc3c(NCc4cc(C#CCO)ccc4Cl)nc(Cl)nc31)[C@H](O)[C@@H]2O | 12 | 6 |  | 0.217 | 108 |  |  | 14
CNC(=O)[C@@]12C[C@@H]1[C@@H](n1cnc3c(NCc4cccc(I)c4)ncnc31)[C@H](O)[C@@H]2O |  |  |  |  | 100 |  |  | 
CNC(=O)[C@]12C[C@@H]1[C@@H](n1cnc3c(NCc4cc(OC)ccc4OC)nc(Cl)nc31)[C@H](O)[C@@H]2O | 52 | 0 |  | 0.0014 | 107 | 1.6 |  | 
CNC(=O)[C@]12C[C@@H]1[C@@H](n1cnc3c(NCc4cc(I)ccc4Cl)nc(Cl)nc31)[C@H](O)[C@@H]2O |  | 58 | 0.48 |  |  |  |  | 
CNC(=O)[C@H]1O[C@@H](n2cnc3c(NCc4cccc(I)c4)nc(Cl)nc32)[C@H](O)[C@@H]1O |  | 0 |  |  |  |  |  | 
OC[C@@]12C[C@@H]1[C@@H](n1cnc3c(NCc4cccc(I)c4)ncnc31)[C@H](O)[C@@H]2O |  |  | 0.86 | 0.0092 | 13 | 0.035 |  | 
CNc1nc(N)nc2c1ncn2[C@@H]1O[C@H](CO)[C@@H](O)[C@H]1O | 15 | 11 |  |  | 98 |  | > 10 | 
CNC(=O)[C@]12C[C@@H]1[C@@H](n1cnc3c(NCc4ccccc4C)nc(Cl)nc31)[C@H](O)[C@@H]2O |  | 24 | 3.8 |  |  |  |  | 
CNC(=O)[C@]12C[C@@H]1[C@@H](n1cnc3c(NCC(c4ccccc4)c4ccccc4)nc(Cl)nc31)[C@H](O)[C@@H]2O |  | 46 | 1.6 | 0.00069 | 107 | 1.3 | 0.01 | 
CNC(=O)[C@@]12C[C@@H]1[C@@H](n1cnc3c(NCc4cccc(I)c4)nc(Cl)nc31)[C@H](O)[C@@H]2O |  |  |  |  | 100 |  |  | 
CNC(=O)[C@]12C[C@@H]1[C@@H](n1cnc3c(NCc4cc(I)ccc4OC)nc(Cl)nc31)[C@H](O)[C@@H]2O |  | 46 | 0.43 |  |  |  |  | 

SMILES | Displacement [1] [%] | Activation [2] [%] | Ki [3] [µM] | Ki [4] [µM] | Activation [5] [%] | Ki [6] [µM] | Ki [7] [µM] | Inhibition ([6]; cho) [%]
CNC(=O)[C@]12C[C@@H]1[C@@H](n1cnc3c(NCc4cccc(Br)c4)nc(Cl)nc31)[C@H](O)[C@@H]2O |  | 38 | 1.3 | 0.00038 | 100 | 0.27 | 0.00076 | 
OC[C@H]1O[C@@H](n2cnc3c(NCc4cccnc4)ncnc32)[C@H](O)[C@@H]1O |  |  | 2.3 | 0.0045 | 100 | 0.042 | 0.29 | 
CNC(=O)[C@]12C[C@@H]1[C@@H](n1cnc3c(NCc4cc(Cl)ccc4Cl)nc(Cl)nc31)[C@H](O)[C@@H]2O |  | 32 | 1.3 |  |  |  |  | 
CNC(=O)[C@]12C[C@@H]1[C@@H](n1cnc3c(NCc4cccc(Cl)c4)nc(SC)nc31)[C@H](O)[C@@H]2O | 52 |  |  | 0.0015 | 100 | 0.61 |  | 
OC[C@@]12C[C@@H]1[C@@H](n1cnc3c(NCc4cccc(I)c4)nc(Cl)nc31)[C@H](O)[C@@H]2O |  |  | 1.6 | 0.0019 | 3 | 0.065 |  | 
CNC(=O)C12C[C@@H]1[C@@H](n1cnc3c(NCc4cccnc4)nc(Cl)nc31)[C@H](O)[C@@H]2O (single isomer, unassigned) | 33 | 4 |  |  |  |  |  | 
CNC(=O)[C@]12C[C@@H]1[C@@H](n1cnc3c(NCc4cccc(C)c4)nc(Cl)nc31)[C@H](O)[C@@H]2O |  | 46 | 3.7 |  |  |  |  | 
CNC(=O)[C@@]12C[C@@H]1[C@@H](n1cnc3c(NC)nc(Cl)nc31)[C@H](O)[C@@H]2O | 6 |  |  |  | 104 |  |  | 
CNC(=O)[C@]12C[C@@H]1[C@@H](n1cnc3c(NCc4cc(Cl)ccc4OCC(N)=O)nc(Cl)nc31)[C@H](O)[C@@H]2O |  |  | 0.8 |  |  |  |  | 
OC[C@H]1O[C@@H](n2cnc3c(NCc4cccc(Cl)c4)ncnc32)[C@H](O)[C@@H]1O |  |  |  | 0.0044 | 80 |  | 0.035 | 
Cc1ccccc1CNc1ncnc2c1ncn2[C@@H]1O[C@H](CO)[C@@H](O)[C@H]1O |  |  |  |  | 100 |  | 0.038 | 
CNC(=O)[C@]12C[C@@H]1[C@@H](n1cnc3c(NC)nc(N)nc31)[C@H](O)[C@@H]2O | 17 |  |  |  |  |  |  | 
CNc1ncnc2c1ncn2[C@@H]1O[C@H](CO)[C@@H](O)[C@H]1O | 17 | 16 |  | 0.0093 |  | 6 | 6.4 | 
OC[C@H]1O[C@@H](n2cnc3c(NCC(c4ccccc4)c4ccccc4)ncnc32)[C@H](O)[C@@H]1O |  | 70 |  |  | 0 |  | 0.54 | 
CNC(=O)[C@@]12C[C@@H]1[C@@H](n1cnc3c(NCc4cccc(Cl)c4)nc(Cl)nc31)[C@H](O)[C@@H]2O |  | 38 | 2.3 |  |  | 0.26 | 0.001 | 
CNC(=O)[C@]12C[C@@H]1[C@@H](n1cnc3c(NCc4cccc(F)c4)nc(Cl)nc31)[C@H](O)[C@@H]2O |  | 28 | 5.1 |  |  |  |  | 
OC[C@H]1O[C@@H](n2cnc3c(NCc4cccc(I)c4)ncnc32)[C@H](O)[C@@H]1O |  | 58 |  |  | 46 | 0.0074 |  | 
CNC(=O)[C@@]12C[C@@H]1[C@@H](n1cnc3c(NCc4cc(Cl)ccc4OC)nc(Cl)nc31)[C@H](O)[C@@H]2O |  | 37 | 1.2 |  |  |  |  | 
OC[C@H]1O[C@@H](n2cnc3c(NC4CC4c4ccccc4)ncnc32)[C@H](O)[C@@H]1O (stereo not given in full) |  | 26 | 2.5 |  | 101 |  | 0.4 | 
